Test results: ChEMBL document CHEMBL1208780, “Tetrahydropyridine derivatives with inhibitory activity on the production of proinflammatory cytokines: part 3” (Bioorg Med Chem Lett, 2010)
Active and inactive are the calls of the source. No cut-off for these calls is given here.

Columns and labels:
Mus musculus [1] = assay: Antiinflammatory activity in po dosed mouse assessed as inhibition of LPS-induced TNFalpha production administered 30 mins before LPS challenge measured after 1 hr by ELISA; assay type: functional; details: read-out: ID50 (the source's name)
Procedure, shortened: (§1)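 Groups of five mice were used. ID50 came from a least-squares linear regression of % inhibition against log dose, with 95% confidence intervals by Fieller's theorem.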

Blood [2] = assay: Antiinflammatory activity in human whole blood assessed as inhibition of LPS-induced TNFalpha production after 6 hrs by immunoassay; assay type: functional, tissue-based
Procedure, shortened: (§2)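 Values are the mean and SD of three to four determinations. IC50 came from a least-squares linear regression of % inhibition against log concentration, with 95% confidence intervals by Fieller's theorem.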

Mus musculus [3] = assay: Antiinflammatory activity in po dosed mouse assessed as inhibition of LPS-induced IL1-beta production administered 2 hrs after LPS challenge; assay type: functional; details: read-out: ID50 (the source's name); procedure, shortened: as §1
[4] = target: T1, Mitogen-activated protein kinase 13 (Homo sapiens, UniProt O15264); assay: Inhibition of p38delta
T1 sequence (O15264 whole entry): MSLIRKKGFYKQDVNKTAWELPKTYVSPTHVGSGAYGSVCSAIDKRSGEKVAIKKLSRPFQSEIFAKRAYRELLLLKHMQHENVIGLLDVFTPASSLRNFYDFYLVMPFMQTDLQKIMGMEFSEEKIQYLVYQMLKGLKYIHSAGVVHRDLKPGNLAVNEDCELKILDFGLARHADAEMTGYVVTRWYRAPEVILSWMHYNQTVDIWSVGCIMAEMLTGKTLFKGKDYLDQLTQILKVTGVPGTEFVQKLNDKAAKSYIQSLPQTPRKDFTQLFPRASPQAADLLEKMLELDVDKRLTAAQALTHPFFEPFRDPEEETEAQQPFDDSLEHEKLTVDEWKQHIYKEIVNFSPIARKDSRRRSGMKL
Procedure, shortened: (§3)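 Kinase inhibition IC50 was the mean and SD of three to four determinations. It was derived by least-squares linear regression of % inhibition against log concentration, with 95% confidence intervals by Fieller's theorem.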

[5] = target: Mitogen-activated protein kinase 11 (Homo sapiens, UniProt Q15759); assay: Inhibition of p38beta; procedure, shortened: as §3
Mitogen-activated protein kinase 11, sequence (Q15759 whole entry): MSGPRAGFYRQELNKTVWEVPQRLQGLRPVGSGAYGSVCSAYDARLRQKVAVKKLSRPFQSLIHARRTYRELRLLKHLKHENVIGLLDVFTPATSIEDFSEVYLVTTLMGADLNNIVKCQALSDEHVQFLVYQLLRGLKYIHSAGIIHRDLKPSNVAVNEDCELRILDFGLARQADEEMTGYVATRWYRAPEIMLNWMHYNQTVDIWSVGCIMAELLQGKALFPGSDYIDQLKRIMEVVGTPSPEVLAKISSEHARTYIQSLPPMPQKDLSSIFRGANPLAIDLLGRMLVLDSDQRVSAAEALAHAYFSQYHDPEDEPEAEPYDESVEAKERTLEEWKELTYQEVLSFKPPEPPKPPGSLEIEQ

[6] = target: T2, Mitogen-activated protein kinase 12 (Homo sapiens) (UniProt P53778); assay: Inhibition of p38-gamma at 10 uM
T2 sequence (whole entry): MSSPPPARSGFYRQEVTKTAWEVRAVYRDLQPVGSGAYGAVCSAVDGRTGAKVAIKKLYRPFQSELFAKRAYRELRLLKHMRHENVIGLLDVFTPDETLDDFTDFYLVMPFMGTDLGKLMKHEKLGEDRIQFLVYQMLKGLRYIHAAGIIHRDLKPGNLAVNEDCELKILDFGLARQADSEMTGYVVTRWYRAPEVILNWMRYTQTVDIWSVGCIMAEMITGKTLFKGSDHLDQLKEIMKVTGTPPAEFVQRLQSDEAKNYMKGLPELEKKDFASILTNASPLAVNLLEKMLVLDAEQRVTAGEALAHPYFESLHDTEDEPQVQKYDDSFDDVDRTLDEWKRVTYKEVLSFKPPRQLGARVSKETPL

Rattus norvegicus [7] = assay: Analgesic activity in po dosed heat-killed mycobacterium tuberculosis-induced rat arthritis model assessed as decrease in squeaking behavior after 72 hrs […]; assay type: functional; details: read-out: ID50 (the source's name)
Blood [8] = assay: Antiinflammatory activity in human whole blood assessed as inhibition of LPS-induced IL-8 production after 6 hrs by immunoassay; assay type: functional, tissue-based; procedure, shortened: as §2
[9] = target: Mitogen-activated protein kinase 14 (Homo sapiens, UniProt Q16539); assay: Inhibition of p38alpha; procedure, shortened: as §3
Mitogen-activated protein kinase 14, sequence (Q16539 whole entry): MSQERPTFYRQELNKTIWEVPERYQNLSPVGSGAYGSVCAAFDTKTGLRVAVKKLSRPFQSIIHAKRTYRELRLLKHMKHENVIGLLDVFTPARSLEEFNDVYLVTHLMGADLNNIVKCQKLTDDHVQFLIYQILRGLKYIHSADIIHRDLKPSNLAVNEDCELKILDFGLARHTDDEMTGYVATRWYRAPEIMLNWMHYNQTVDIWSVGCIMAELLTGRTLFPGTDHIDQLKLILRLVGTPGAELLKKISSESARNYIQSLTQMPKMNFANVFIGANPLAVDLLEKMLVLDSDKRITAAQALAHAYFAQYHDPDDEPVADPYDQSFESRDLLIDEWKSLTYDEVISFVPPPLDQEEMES

Rattus norvegicus [10] = assay: Antiarthritic activity in po dosed heat-killed mycobacterium tuberculosis-induced rat arthritis model assessed as decrease in paw volume administered BID for 7 days measured 24 hrs post last dose by plethysmometry; assay type: functional; details: read-out: ID50 (the source's name)
Procedure, shortened: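 Adjuvant arthritis was established by day 18, and rats with injected-foot volume ≥2.75 mL were grouped to equal means. Test agents in 0.5% CMC were given orally at 5 mL/kg twice daily on days 18–24. Feet were measured by plethysmometer on days 18, 20, 23 and 25. The swelled-foot ratio (day 25/day 18, corrected by normal animals) gave % inhibition versus controls. n=5.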

Mus musculus [11] = organism: Mus musculus; assay: Antiarthritic activity in DBA/1 mouse assessed as inhibition of anti-collagen antibody-induced arthritis after 3 weeks; assay type: functional; details: DBA/1, 504 h, read-out: ID50 (the source's name); procedure, shortened: as §1
Mus musculus [12] = assay: Antiinflammatory activity in po dosed mouse assessed as inhibition of LPS-induced IL-6 production; assay type: functional; details: read-out: ID50 (the source's name); procedure, shortened: as §1
[13] = target: T3, Mitogen-activated protein kinase 13 (Homo sapiens) (UniProt O15264); assay: Inhibition of p38delta at 10 uM
T3 sequence (whole entry): T1 sequence (O15264 whole entry)

Mus musculus [14] = organism: Mus musculus; assay: Antiarthritic activity in DBA/1 mouse assessed as inhibition of collagen-induced arthritis; assay type: functional; details: read-out: ID50 (the source's name); procedure, shortened: as §1
Rattus norvegicus [15] = assay: Antiarthritic activity in po dosed heat-killed mycobacterium tuberculosis-induced rat arthritis model assessed as decrease in paw volume administered QD for 20 days measured on day 21 by plethysmometry; assay type: functional; details: read-out: ID50 (the source's name)
[16] = target: T4, Mitogen-activated protein kinase 12 (Homo sapiens, UniProt P53778); assay: Inhibition of p38-gamma; procedure, shortened: as §3
T4 sequence (P53778 whole entry): T2 sequence (whole entry)

Blood [17] = assay: Antiinflammatory activity in human whole blood assessed as inhibition of LPS-induced IL-6 production after 6 hrs by immunoassay; assay type: functional, tissue-based; procedure, shortened: as §2
Blood [18] = assay: Antiinflammatory activity in human whole blood assessed as inhibition of LPS-induced IL1-beta production after 6 hrs by immunoassay; assay type: functional, tissue-based; procedure, shortened: as §2
Blood [19] = assay: Antiinflammatory activity in human whole blood assessed as inhibition of LPS-induced TNFalpha production at 1 uM after 6 hrs by immunoassay; assay type: functional

Fc1ccc(-c2[nH]cc(C3=CCN4CCCCC4C3)c2-c2ccncc2)cc1 (stereo not drawn)
ED50 (Mus musculus [1]): 3.55 mg/kg | IC50 (Blood [2]): 810 nM

Fc1ccc(-c2[nH]cc(C3=CCN4CCCC4C3)c2-c2ccncc2)cc1 (stereo not drawn)
ED50 (Mus musculus [1]): 2.85 mg/kg | IC50 (Blood [2]): 600 nM

Fc1ccc(-c2[nH]cc(C3=CC4CCCN4CC3)c2-c2ccncc2)cc1 (stereo not drawn)
ED50 (Mus musculus [1]): 1.09 mg/kg | IC50 (Blood [2]): 42 nM

Fc1ccc(-c2[nH]cc(C3=CC4CCCCN4CC3)c2-c2ccncc2)cc1 (stereo not drawn)
ED50 (Mus musculus [1]): 2.27 mg/kg | IC50 (Blood [2]): 310 nM

Fc1ccc(-c2[nH]cc(C3=C[C@@H]4CCCN4CC3)c2-c2ccncc2)cc1
ED50 (Mus musculus [3]): 8.63 mg/kg | IC50 [4]: > 10000 nM | IC50 [5]: 572 nM | inhibition [6]: inactive | ED50 (Rattus norvegicus [7]): 2.9 mg/kg | IC50 (Blood [8]): 16 nM | IC50 [9]: 34 nM | ED50 (Rattus norvegicus [10]): 4.9 mg/kg | ED50 (Mus musculus [11]): 2.22 mg/kg | ED50 (Mus musculus [12]): 0.11 mg/kg | inhibition [13]: inactive | ED50 (Mus musculus [14]): 2.38 mg/kg | ED50 (Mus musculus [1]): 0.93 mg/kg | ED50 (Rattus norvegicus [15]): 3.1 mg/kg | IC50 [16]: > 10000 nM | IC50 (Blood [17]): 880 nM | IC50 (Blood [2]): 26 nM | IC50 (Blood [18]): 20 nM

Fc1ccc(-c2[nH]cc(C3=C[C@H]4CCCN4CC3)c2-c2ccncc2)cc1
inhibition at 1 µM (Blood [19]): 49% | ED50 (Mus musculus [1]): 6.59 mg/kg
